# Active and inactive are the calls of the source. The rule behind the calls is not given here. Starred links: 1 amine or outer side, 2 acyl side, 3 side chain; linkers in the order of their positions; H or OH if unused. Positions of bridges follow the written chain, without caps; N, C: chain ends. Non-standard residues stand in square brackets, D forms with d. Residues, ends and D or L forms follow the SMILES beside them. *: point of attachment. X6 = C=CCc1cc(C[C@H](N[*:1])C(=O)[*:2])ccc1O; NMeR = CN[C@@H](CCCNC(=N)N)C(=O)O; X7 = C=CCCCCCCC(=O)*
# Legend:
# [1] = Half life in rat plasma by UPLC-MS analysis; format: ADME, cell-free
# Procedure, shortened: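 Quenched with acetonitrile/ethanol (1:1) plus 0.5% nicotinamide, centrifuged and filtered. Parent peptide measured by UPLC-MS; half-life from a one-phase decay fit.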
# [2] = molecular target: T1, Neurotensin receptor type 1 (Homo sapiens, UniProt P30989); assay: Displacement of [125I]Tyr3-neurotensin from human NTS1 receptor expressed in CHOK1 cell membranes after 60 mins by gamma counting analysis
# T1 sequence (P30989 whole entry, the tested form may be a part): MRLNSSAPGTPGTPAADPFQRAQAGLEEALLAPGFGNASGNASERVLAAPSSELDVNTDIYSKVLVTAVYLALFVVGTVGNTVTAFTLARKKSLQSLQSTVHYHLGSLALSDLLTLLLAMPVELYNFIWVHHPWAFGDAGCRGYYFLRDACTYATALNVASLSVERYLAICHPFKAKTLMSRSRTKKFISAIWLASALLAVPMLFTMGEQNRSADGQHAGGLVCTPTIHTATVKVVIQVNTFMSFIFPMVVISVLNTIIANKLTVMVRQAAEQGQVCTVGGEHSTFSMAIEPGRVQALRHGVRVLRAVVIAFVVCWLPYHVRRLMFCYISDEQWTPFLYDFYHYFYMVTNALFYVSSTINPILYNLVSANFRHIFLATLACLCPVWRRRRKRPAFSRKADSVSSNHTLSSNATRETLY
# [3] = molecular target: T1, Neurotensin receptor type 1; assay: Agonist activity at GFP10/beta-arrestin2-Rluc2 fused human NTS1 expressed in CHO-K1 cell membranes assessed as beta-arrestin2 recruitment after 20 mins by BRET assay; format: functional, cell-based
# [4] = molecular target: T1, Neurotensin receptor type 1; assay: Agonist activity at Galphaq-Rluc2/Gbeta1/GFP10-Ggamma1 fused human NTS1 expressed in CHO-K1 cell membranes assessed as Galphaq activation after 5 mins by BRET assay; format: functional, cell-based
# [5] = molecular target: T1, Neurotensin receptor type 1; assay: Agonist activity at GFP10/beta-arrestin1-Rluc2 fused human NTS1 expressed in CHO-K1 cell membranes assessed as beta-arrestin1 recruitment after 20 mins by BRET assay; format: functional, cell-based
# Rattus norvegicus [6] = assay: Hypotensive activity in Sprague-Dawley rat assessed as reduction in arterial blood pressure in first phase at 0.01 mg/kg, iv measured every second up to 900 secs; format: functional
# Procedure, shortened: (§1)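 Sprague-Dawley rats anesthetized with ketamine/xylazine (87:13 mg/kg, i.m.) on a heated pad. Compound given i.v. via jugular vein catheter at 0.01 mg/kg (1 mL/kg over 5-10 s); saline as control. Arterial pressure recorded each second for 900 s. Change in mean arterial pressure taken from basal level; n=3-5 rats.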
# Rattus norvegicus [7] = assay: Analgesic activity in Sprague-Dawley rat assessed as increase in tail withdrawal latency at 30 ug/kg, it measured at 10 mins post injection by tail flick test relative to control; format: functional
# Procedure, shortened: (§2)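 Adult male Sprague-Dawley rats (225-300 g), acclimatized 5 min/day for 3 days. Baseline tail-flick latency taken before injection. Dosing under light isoflurane anesthesia, intrathecal at L5-L6, compound in 0.9% saline; saline alone as control. Latency to heat (light beam) read every 10 min up to 60 min. %MPE taken at 10 min post-injection.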
# [8] = molecular target: T1, Neurotensin receptor type 1; assay: Agonist activity at Galpha13-Rluc2/Gbeta1/GFP10-Ggamma1 fused human NTS1 expressed in CHO-K1 cell membranes assessed as Galpha13 activation after 5 mins by BRET assay; format: functional, cell-based
# Rattus norvegicus [9] = assay: Hypotensive activity in Sprague-Dawley rat assessed as reduction in arterial blood pressure in first phase at 0.01 mg/kg, iv measured every second up to 900 secs
# Rattus norvegicus [10] = assay: Analgesic activity in formalin-induced Sprague-Dawley rat pain model assessed as inhibition of nociceptive response in right hind paw at 30 ug/kg, it measured for 21 to 60 mins; format: functional, organism-based
# Procedure, shortened: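 Male Sprague-Dawley rats dosed intrathecally at 30 µg/kg in 0.9% saline; 5 min later, 50 µl of 2% formaldehyde given into the right hind paw plantar surface. Weighted pain score (0-3) recorded per 3-min block over 60 min. Acute phase 0-9 min, inflammatory phase 21-60 min.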
# Rattus norvegicus [11] = assay: Induction of hypothermia in Sprague-Dawley rat assessed as reduction in body temperature at 30 ug/kg, it after 60 mins; format: functional, organism-based
# Procedure, shortened: (§3)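 Rectal thermistor temperature in adult Sprague-Dawley rats acclimatized 5 min/day for 3 days. Baseline taken, then readings every 10 min to 60 min after intrathecal dosing in 0.9% saline, at 0.3, 1, 3, 10 and 30 µg/kg for the dose-response series. Single-dose comparisons at 30 µg/kg read only at 60 min. Change from baseline per animal; AUC per dose used for ED50.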
# Rattus norvegicus [12] = assay: Hypotensive activity in Sprague-Dawley rat assessed as reduction in arterial blood pressure in third phase at 0.01 mg/kg, iv measured every second up to 900 secs; format: functional, organism-based; procedure, shortened: as §1
# Rattus norvegicus [13] = assay: Analgesic activity in Sprague-Dawley rat assessed as increase in tail withdrawal latency at 30 ug/kg, it measured every 10 mins up to 60 mins by tail flick test; format: functional, organism-based; procedure, shortened: as §2
# Rattus norvegicus [14] = assay: Induction of hypothermia in it dosed Sprague-Dawley rat assessed as reduction in body temperature measured every 10 mins up to 60 mins; format: functional; procedure, shortened: as §3
# Rattus norvegicus [15] = assay: Induction of hypothermia in Sprague-Dawley rat assessed as reduction in body temperature at 0.3 to 30 ug/kg, it after 60 mins; format: functional, organism-based; procedure, shortened: as §3
# Rattus norvegicus [16] = assay: Analgesic activity in Sprague-Dawley rat assessed as increase in tail withdrawal latency at 10 ug/kg, it measured every 10 mins up to 60 mins by tail flick test; format: functional, organism-based; procedure, shortened: as §2
# Rattus norvegicus [17] = assay: Analgesic activity in it dosed Sprague-Dawley rat assessed as increase in tail withdrawal latency measured every 10 mins up to 60 mins by tail flick test; format: functional; procedure, shortened: as §2
# Rattus norvegicus [18] = assay: Analgesic activity in Sprague-Dawley rat assessed as increase in tail withdrawal latency at 1 ug/kg, it measured every 10 mins up to 60 mins by tail flick test; format: functional, organism-based; procedure, shortened: as §2
# [19] = molecular target: T1, Neurotensin receptor type 1; assay: Displacement of [3H]-neurotensin from NTS1 receptor (unknown origin) after 20 mins by liquid scintillation counting analysis
# [20] = molecular target: T1, Neurotensin receptor type 1; assay: Displacement of [125I]Tyr3-neurotensin from human NTS1 receptor (end Leu 194 residues) expressed in CHO cells; format: cell-based
# Procedure, shortened: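 Membranes from CHO-K1 cells stably expressing hNTS1 (15 µg) incubated with 45 pM 125I-[Tyr3]-NT in 50 mM Tris-HCl pH 7.5, 0.2% BSA. Analogue at 10^-11 to 10^-4 M for 60 min at 25°C, then filtration and gamma counting. Nonspecific binding defined with 10^-5 M NT(8-13).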
compound,measurement,setting,value
CC[C@H](C)[C@H](NC(=O)[C@@H]1Cc2ccc(O)c(c2)CC=CCNCC[C@H](N)C(=O)N[C@@H](CCCCN)C(=O)N2CCC[C@H]2C(=O)N1)C(=O)N[C@@H](CC(C)C)C(=O)O,half-life,[1],2.5 h
CC[C@H](C)[C@H](NC(=O)[C@@H]1Cc2ccc(O)c(c2)CC=CCCCNCCCC[C@H](N)C(=O)N[C@@H](CCCCN)C(=O)N2CCC[C@H]2C(=O)N1)C(=O)N[C@@H](CC(C)C)C(=O)O,half-life,[1],0.3 h
CCOC(=O)[C@H](CC(C)C)NC(=O)[C@@H](NC(=O)[C@H](Cc1c[nH]c2ccccc12)NC(=O)[C@@H]1CCCN1C(=O)[C@H](CCCCN)NC(=O)[C@@H](N)CCCCN)C(C)(C)C [listing 1 of 2 here],Ki,[2],159 nM
C=CCCCCCCC(=O)N[C@@H](CCCCN)C(=O)N1CCC[C@H]1C(=O)N[C@@H](Cc1ccc(O)c(CC=C)c1)C(=O)N[C@H](C(=O)N[C@@H](CC(C)C)C(=O)O)[C@@H](C)CC (X7-KP[X6]IL-OH),Ki,[2],> 10000 nM
CC[C@H](C)[C@H](NC(=O)[C@@H]1Cc2ccc(O)c(c2)CC=CCCNCCCC[C@H](N)C(=O)N[C@@H](CCCCN)C(=O)N2CCC[C@H]2C(=O)N1)C(=O)N[C@@H](CC(C)C)C(=O)O,half-life,[1],0.25 h
C=CCNCCCC[C@H](N)C(=O)N[C@@H](CCCCN)C(=O)N1CCC[C@H]1C(=O)N[C@@H](Cc1ccc(O)c(CC=C)c1)C(=O)N[C@H](C(=O)N[C@@H](CC(C)C)C(=O)O)[C@@H](C)CC,EC50,[3],9 nM
same,EC50,[4],7 nM
same,EC50,[5],15 nM
same,half-life,[1],0.0833 h
CC[C@H](C)[C@H](NC(=O)[C@@H]1Cc2ccc(O)c(c2)CC=CCN(S(=O)(=O)c2ccccc2[N+](=O)[O-])CCCC[C@H](N)C(=O)N[C@@H](CCCCN)C(=O)N2CCC[C@H]2C(=O)N1)C(=O)N[C@@H](CC(C)C)C(=O)O,half-life,[1],1.4 h
CCOC(=O)[C@H](CC(C)C)NC(=O)[C@@H](NC(=O)[C@H](Cc1c[nH]c2ccccc12)NC(=O)[C@@H]1CCCN1C(=O)[C@H](CCCCN)NC(=O)[C@@H](N)CCCCN)C(C)(C)C [listing 2 of 2 here],Activity,Rattus norvegicus [6],25 mmHg
same,MPE,Rattus norvegicus [7],75%
CC[C@H](C)[C@H](NC(=O)[C@@H]1Cc2ccc(O)c(c2)CC=CCCCCCCC(=O)N[C@@H](CCCCN)C(=O)N2CCC[C@H]2C(=O)N1)C(=O)N[C@@H](CC(C)C)C(=O)O,Ki,[2],5600 nM
same,EC50,[5]; cho-k1,1500 nM
same,EC50,[8]; cho-k1,433 nM
CCOC(=O)[C@H](CC(C)C)NC(=O)[C@@H](NC(=O)[C@H](Cc1c[nH]c2ccccc12)NC(=O)[C@H]1CCCN1C(=O)[C@H](CCCCN)NC(=O)[C@@H](N)CCCCN)C(C)(C)C,Activity,Rattus norvegicus [9],Active
same,Activity,Rattus norvegicus [10],Active
same,deltaT,Rattus norvegicus [11],2 °C
same,Activity,Rattus norvegicus [12],Active
CC[C@H](C)[C@H](NC(=O)[C@@H]1Cc2ccc(O)c(c2)CC=CCCCCCC[C@](C)(N)C(=O)N[C@@H](CCCCN)C(=O)N2CCC[C@H]2C(=O)N1)C(=O)N[C@@H](CC(C)C)C(=O)O [listing 1 of 2 here],EC50,[3],28 nM
same,half-life,[1],24 h
CC[C@H](C)[C@H](NC(=O)[C@@H]1Cc2ccc(O)c(c2)CC=CCNCCCC[C@@H](N)C(=O)N[C@@H](CCCCN)C(=O)N2CCC[C@H]2C(=O)N1)C(=O)N[C@@H](CC(C)C)C(=O)O,half-life,[1],24 h
CC[C@H](C)[C@H](NC(=O)[C@H]1Cc2ccc(O)c(c2)CC=CCNCCC[C@@H](N)C(=O)N[C@@H](CCCCN)C(=O)N2CCC[C@H]2C(=O)N1)C(=O)N[C@@H](CC(C)C)C(=O)O,Activity,Rattus norvegicus [13],Active
same,Activity,Rattus norvegicus [14],Dose-dependent effect
same,Activity,Rattus norvegicus [9],Active
same,deltaT,Rattus norvegicus [15],2 °C
same,Activity,Rattus norvegicus [10],Active
same,Activity,Rattus norvegicus [12],inactive
same,Activity,Rattus norvegicus [16],Active
same,Activity,Rattus norvegicus [17],Dose-dependent effect
same,Activity,Rattus norvegicus [18],inactive
CC[C@H](C)[C@H](NC(=O)[C@@H]1Cc2ccc(O)c(c2)CC=CCNCCC[C@H](N)C(=O)N[C@@H](CCCCN)C(=O)N2CCC[C@H]2C(=O)N1)C(=O)N[C@@H](CC(C)C)C(=O)O [listing 1 of 2 here],EC50,[4],3 nM
same,EC50,[5],4 nM
same,half-life,[1],0.5 to 0.65 h
same,EC50,[8],11 nM
CC(C)C[C@H](NC(=O)[C@@H]1CCC(=O)N[C@@H](CCCNC(=N)N)C(=O)N[C@@H](CCCCN)C(=O)N2CCC[C@H]2C(=O)N[C@@H](Cc2c[nH]c3ccccc23)C(=O)N1)C(=O)O (RKPWEL-OH; lactam N-5),Ki,[19],190 nM
CC(C)C[C@H](NC(=O)[C@@H]1CCC(=O)NCC(=O)N(C)[C@@H](CCCNC(=N)N)C(=O)N[C@@H](CCCCN)C(=O)N2CCC[C@H]2C(=O)N[C@@H](Cc2c[nH]c3ccccc23)C(=O)N1)C(=O)O (G[NMeR]KPWEL-OH; lactam N-6),Ki,[19],3500 nM
CC[C@H](C)[C@H](NC(=O)[C@H]1Cc2ccc(O)c(c2)CC=CCCCCCC[C@](C)(N)C(=O)N[C@@H](CCCCN)C(=O)N2CCC[C@H]2C(=O)N1)C(=O)N[C@@H](CC(C)C)C(=O)O,Activity,Rattus norvegicus [13],Active
same,Activity,Rattus norvegicus [9],Active
same,Activity,Rattus norvegicus [10],Active
same,deltaT,Rattus norvegicus [11],2 °C
same,Activity,Rattus norvegicus [12],inactive
CC[C@H](C)[C@H](NC(=O)[C@@H]1Cc2ccc(O)c(c2)CC=CCNCCCCCC(=O)N[C@@H](CCCCN)C(=O)N2CCC[C@H]2C(=O)N1)C(=O)N[C@@H](CC(C)C)C(=O)O,Ki,[2],656 nM
same,EC50,[5],96 nM
same,half-life,[1],24 h
CC[C@H](C)[C@H](NC(=O)[C@@H]1Cc2ccc(O)c(c2)CC=CCCCCCC[C@](C)(N)C(=O)N[C@@H](CCCCN)C(=O)N2CCC[C@H]2C(=O)N1)C(=O)N[C@@H](CC(C)C)C(=O)O [listing 2 of 2 here],Activity,Rattus norvegicus [6],25 mmHg
same,MPE,Rattus norvegicus [7],70%
CC[C@H](C)[C@H](NC(=O)[C@@H]1Cc2ccc(cc2)OCCCCCC(=O)N[C@@H](CCCNC(=N)N)C(=O)N2CCC[C@H]2C(=O)N1)C(=O)N[C@@H](CC(C)C)C(=O)O,Ki,[20],450 nM
CC[C@H](C)[C@H](NC(=O)[C@@H]1Cc2ccc(O)c(c2)CC=CCNCCC[C@H](N)C(=O)N[C@@H](CCCCN)C(=O)N2CCC[C@H]2C(=O)N1)C(=O)N[C@@H](CC(C)C)C(=O)O [listing 2 of 2 here],Activity,Rattus norvegicus [6],25 mmHg
same,MPE,Rattus norvegicus [7],50%
same,ED50,Rattus norvegicus [14],1.96 µg/kg
same,ED50,Rattus norvegicus [17],4.63 µg/kg

# Reference: ChEMBL document CHEMBL4196129, “Structural Optimization and Characterization of Potent Analgesic Macrocyclic Analogues of Neurotensin (8-13)” (J Med Chem, 2018)
